Source: ChEMBL document CHEMBL2434899, “Peripherally selective diphenyl purine antagonist of the CB1 receptor” (J Med Chem, 2013)
Calls of active or inactive are those of the source.

Columns and labels:
Cannabinoid receptor 2 = Cannabinoid receptor 2 (Homo sapiens, UniProt P34972); assay: Displacement of [3H]CP55940 from CB2 receptor (unknown origin) expressed in CHO-K1 cells; assay type: cell-based
Cannabinoid receptor 1 [1] = target: T1, Cannabinoid receptor 1 (Homo sapiens, UniProt P21554); assay: Antagonist activity at human CB1 receptor expressed in CHO-K1 cells by intracellular Ca2+ mobilization assay in presence of CP55940; assay type: functional, cell-based
In short: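 CHO-K1 cells co-expressing human CB1 and Gαq16; intracellular calcium flux read with fluorescent dye on a 96-well plate reader. Rightward shift of the CP55940 concentration-response curve gives Ke = [ligand]/(DR−1), DR being the CP55940 EC50 ratio with versus without test agent. Averages of 3–6 measurements.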

Cannabinoid receptor 1 [2] = target: T1, Cannabinoid receptor 1; assay: Displacement of [3H]CP55940 from human CB1 receptor expressed in CHO-K1 cells; assay type: cell-based
Homo sapiens = organism: Homo sapiens; assay: Selectivity ratio of Ki for CB2 receptor (unknown origin) to Ki for human CB1 receptor
[3] = Drug uptake in brain of Sprague-Dawley rat at 10 mg/kg, po after 24 hrs by LC-MS analysis; assay type: ADME, organism-based; design: dose 10 mg/kg, route oral; conditions: read-out: Drug uptake
In short: (§1)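 Male Sprague Dawley rats, 9 weeks old, given 10 mg/kg orally by gavage in corn oil; 3 rats per time point. Un-perfused brain and plasma taken at 1, 2, 4, 8 and 24 h. Plasma, or brain homogenized in ethanol:water, was precipitated with acetonitrile, centrifuged 9000 g for 5 min and analysed by LC-MS/MS (MRM, C18 column).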

Mus musculus [4] = assay: Antagonist activity at CB1 receptor in ICR mouse assessed as catelepsy at 10 mg/kg, po after 30 mins; assay type: functional, organism-based; design: dose 10 mg/kg
In short: (§2)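 Adult ICR mice given vehicle or 10 mg/kg oral gavage, then vehicle or 30 mg/kg Δ9-THC i.v. by tail vein 30 min later. Rectal temperature was taken before injection and at 30 min after it, reported as change (°C). At 40 min, time motionless on an elevated ring over 5 min was recorded as % immobility. 5–6 mice per group; factorial ANOVA with Tukey post hoc.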

[5] = Drug uptake in brain of Sprague-Dawley rat at 10 mg/kg, po after 8 hrs by LC-MS analysis; assay type: ADME, organism-based; design: dose 10 mg/kg, route oral; conditions: read-out: Drug uptake; in short: as §1
Mus musculus [6] = assay: Reversal of delta9-THC-mediated suppression of hypothermia in ICR mouse assessed as rectal temperature at 10 mg/kg, po administered 30 mins prior to delta9-THC challenge measured after 30 mins relative to control; assay type: functional, organism-based; design: dose 10 mg/kg; in short: as §2
Nucleic Acid [7] = assay: Ratio of drug uptake from brain to plasma in Sprague-Dawley rat at 10 mg/kg, po after 24 hrs by LC-MS analysis; assay type: ADME, organism-based; design: dose 10 mg/kg, route oral; in short: as §1
[8] = Plasma concentration in Sprague-Dawley rat at 10 mg/kg, po after 24 hrs by LC-MS analysis; assay type: ADME, organism-based; design: dose 10 mg/kg, route oral; in short: as §1
Mus musculus [9] = assay: Reversal of delta9-THC-mediated suppression of antinociceptive activity in ICR mouse assessed as latency period at 10 mg/kg, po administered 30 mins prior to delta9-THC challenge measured after 20 mins by warm water tail withdrawal assay; assay type: functional, organism-based; design: dose 10 mg/kg
In short: (§3)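 ICR mice had baseline tail-withdrawal latency measured in a 55 °C water bath, then received oral vehicle or 10 mg/kg by gavage, followed 30 min later by i.v. vehicle or 30 mg/kg Δ9-THC. Latency was retested 20 min post-injection with a 10 s cutoff, expressed as %MPE = [(test−control)/(10−control)]×100. 5–6 mice per group; factorial ANOVA with Tukey post hoc.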

[10] = Plasma concentration in Sprague-Dawley rat at 10 mg/kg, po after 4 hrs by LC-MS analysis; assay type: ADME, organism-based; design: dose 10 mg/kg, route oral; in short: as §1
Nucleic Acid [11] = assay: Ratio of drug uptake from brain to plasma in Sprague-Dawley rat at 10 mg/kg, po after 2 hrs by LC-MS analysis; assay type: ADME, organism-based; design: dose 10 mg/kg, route oral; in short: as §1
Nucleic Acid [12] = assay: Ratio of drug uptake from brain to plasma in Sprague-Dawley rat at 10 mg/kg, po after 1 hr by LC-MS analysis; assay type: ADME, organism-based; design: dose 10 mg/kg, route oral; in short: as §1
Mus musculus [13] = assay: Reversal of delta9-THC-mediated suppression of spontaneous activity in ICR mouse at 10 mg/kg, po administered 30 mins prior to delta9-THC challenge measured after 5 mins; assay type: functional, organism-based; design: dose 10 mg/kg
In short: (§4)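 ICR mice were gavaged with vehicle or 10 mg/kg, then injected i.v. in the tail vein 30 min later with vehicle or 30 mg/kg Δ9-THC. After 5 min each mouse was placed in an activity chamber for 10 min; horizontal movement was counted as total infrared photobeam interruptions. 5–6 mice per group; factorial ANOVA with Tukey post hoc.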

[14] = Plasma concentration in Sprague-Dawley rat at 10 mg/kg, po after 8 hrs by LC-MS analysis; assay type: ADME, organism-based; design: dose 10 mg/kg, route oral; in short: as §1
Nucleic Acid [15] = assay: Ratio of drug uptake from brain to plasma in Sprague-Dawley rat at 10 mg/kg, po after 8 hrs by LC-MS analysis; assay type: ADME, organism-based; design: dose 10 mg/kg, route oral; in short: as §1
[16] = Plasma concentration in Sprague-Dawley rat at 10 mg/kg, po after 1 hr by LC-MS analysis; assay type: ADME, organism-based; design: dose 10 mg/kg, route oral; in short: as §1
[17] = Plasma concentration in Sprague-Dawley rat at 10 mg/kg, po after 2 hrs by LC-MS analysis; assay type: ADME, organism-based; design: dose 10 mg/kg, route oral; in short: as §1
Mus musculus [18] = assay: Antagonist activity at CB1 receptor in ICR mouse assessed as suppression of spontaneous activity at 10 mg/kg, po after 30 mins; assay type: functional, organism-based; design: dose 10 mg/kg; in short: as §4
[19] = Drug uptake in brain of Sprague-Dawley rat at 10 mg/kg, po after 4 hrs by LC-MS analysis; assay type: ADME, organism-based; design: dose 10 mg/kg, route oral; conditions: read-out: Drug uptake; in short: as §1
Mus musculus [20] = assay: Antagonist activity at CB1 receptor in ICR mouse assessed as rectal temperature at 10 mg/kg, po after 30 mins relative to control; assay type: functional, organism-based; design: dose 10 mg/kg; in short: as §2
Nucleic Acid [21] = assay: Ratio of drug uptake from brain to plasma in Sprague-Dawley rat at 10 mg/kg, po after 4 hrs by LC-MS analysis; assay type: ADME, organism-based; design: dose 10 mg/kg, route oral; in short: as §1
[22] = Drug uptake in brain of Sprague-Dawley rat at 10 mg/kg, po after 2 hrs by LC-MS analysis; assay type: ADME, organism-based; design: dose 10 mg/kg, route oral; conditions: read-out: Drug uptake; in short: as §1
Mus musculus [23] = assay: Reversal of delta9-THC-mediated suppression of catelepsy in ICR mouse at 10 mg/kg, po administered 30 mins prior to delta9-THC challenge measured after 40 mins; assay type: functional, organism-based; design: dose 10 mg/kg; in short: as §2
[24] = Drug uptake in brain of Sprague-Dawley rat at 10 mg/kg, po after 1 hr by LC-MS analysis; assay type: ADME, organism-based; design: dose 10 mg/kg, route oral; conditions: read-out: Drug uptake; in short: as §1
Mus musculus [25] = assay: Antagonist activity at CB1 receptor in ICR mouse assessed as latency period at 10 mg/kg, po after 30 mins by warm water tail withdrawal assay; assay type: functional, organism-based; design: dose 10 mg/kg; in short: as §3

Sequence of Cannabinoid receptor 2 (P34972 whole entry): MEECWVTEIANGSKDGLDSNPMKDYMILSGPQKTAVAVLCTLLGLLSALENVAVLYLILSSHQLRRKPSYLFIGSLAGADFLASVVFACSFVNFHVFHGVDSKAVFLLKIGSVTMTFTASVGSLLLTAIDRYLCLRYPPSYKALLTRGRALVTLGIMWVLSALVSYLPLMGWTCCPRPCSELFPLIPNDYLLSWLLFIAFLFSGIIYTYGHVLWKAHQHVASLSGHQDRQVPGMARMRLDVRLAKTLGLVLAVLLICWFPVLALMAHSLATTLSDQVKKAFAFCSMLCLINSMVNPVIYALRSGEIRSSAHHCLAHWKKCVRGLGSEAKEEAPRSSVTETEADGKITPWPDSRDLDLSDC
T1 sequence (P21554 whole entry): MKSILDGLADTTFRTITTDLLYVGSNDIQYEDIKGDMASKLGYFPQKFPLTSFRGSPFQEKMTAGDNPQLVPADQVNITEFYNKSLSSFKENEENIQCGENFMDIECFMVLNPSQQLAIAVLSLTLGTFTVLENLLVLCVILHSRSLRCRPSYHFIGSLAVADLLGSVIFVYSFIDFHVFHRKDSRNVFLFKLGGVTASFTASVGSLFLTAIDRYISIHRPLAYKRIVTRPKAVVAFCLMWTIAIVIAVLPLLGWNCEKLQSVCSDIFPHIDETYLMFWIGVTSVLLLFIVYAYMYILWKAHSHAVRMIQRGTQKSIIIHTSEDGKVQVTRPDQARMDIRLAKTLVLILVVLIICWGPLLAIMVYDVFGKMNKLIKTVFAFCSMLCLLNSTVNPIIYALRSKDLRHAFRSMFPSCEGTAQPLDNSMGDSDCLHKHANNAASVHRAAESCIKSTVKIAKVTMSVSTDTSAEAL

SMILES: O=C(CC1CCCCC1)NC1CCN(c2ncnc3c2nc(-c2ccccc2Cl)n3-c2ccc(Cl)cc2)CC1
- Ki (Cannabinoid receptor 2): 2360 nM
- Ke (Cannabinoid receptor 1 [1]): 2.1 nM
- Ki (Cannabinoid receptor 1 [2]): 1.93 nM

SMILES: CCOC(=O)NC1CCN(c2ncnc3c2nc(-c2ccccc2Cl)n3-c2ccc(Cl)cc2)CC1
- Ratio Ki (Homo sapiens): 119
- Ki (Cannabinoid receptor 2): 426 nM
- Ke (Cannabinoid receptor 1 [1]): 2.3 nM
- Ki (Cannabinoid receptor 1 [2]): 3.57 nM

SMILES: CC(C)CCC(=O)NC1CCN(c2ncnc3c2nc(-c2ccccc2Cl)n3-c2ccc(Cl)cc2)CC1
- Ratio Ki (Homo sapiens): 81
- Ki (Cannabinoid receptor 2): 215 nM
- Ke (Cannabinoid receptor 1 [1]): 7.4 nM
- Ki (Cannabinoid receptor 1 [2]): 2.67 nM

SMILES: O=C(CCN1CCCCC1)NC1CCN(c2ncnc3c2nc(-c2ccccc2Cl)n3-c2ccc(Cl)cc2)CC1
- Ke (Cannabinoid receptor 1 [1]): 789 nM

SMILES: O=C(NC1CCN(c2ncnc3c2nc(-c2ccccc2Cl)n3-c2ccc(Cl)cc2)CC1)C1CCCCC1
- Ratio Ki (Homo sapiens): 249
- Ki (Cannabinoid receptor 2): 835 nM
- Ke (Cannabinoid receptor 1 [1]): 3.3 nM
- Ki (Cannabinoid receptor 1 [2]): 3.35 nM

SMILES: O=C(NC1CCN(c2ncnc3c2nc(-c2ccccc2Cl)n3-c2ccc(Cl)cc2)CC1)C1CCCC1
- Ratio Ki (Homo sapiens): 39
- Ki (Cannabinoid receptor 2): 60.2 nM
- Ke (Cannabinoid receptor 1 [1]): 0.89 nM
- Ki (Cannabinoid receptor 1 [2]): 1.54 nM

SMILES: CC(C)CC(=O)NC1CCN(c2ncnc3c2nc(-c2ccccc2Cl)n3-c2ccc(Cl)cc2)CC1
- Ratio Ki (Homo sapiens): 22
- Ki (Cannabinoid receptor 2): 89.5 nM
- Ke (Cannabinoid receptor 1 [1]): 5.4 nM
- Ki (Cannabinoid receptor 1 [2]): 4.01 nM

SMILES: NS(=O)(=O)NC1CCN(c2ncnc3c2nc(-c2ccccc2Cl)n3-c2ccc(Cl)cc2)CC1
- Ke (Cannabinoid receptor 1 [1]): 2770 nM

SMILES: CN(C)CC(=O)NC1CCN(c2ncnc3c2nc(-c2ccccc2Cl)n3-c2ccc(Cl)cc2)CC1
- Ke (Cannabinoid receptor 1 [1]): 140 nM

SMILES: O=C(CC1CCCC1)NC1CCN(c2ncnc3c2nc(-c2ccccc2Cl)n3-c2ccc(Cl)cc2)CC1
- Ratio Ki (Homo sapiens): 282
- Ki (Cannabinoid receptor 2): 569 nM
- Ke (Cannabinoid receptor 1 [1]): 2.9 nM
- Ki (Cannabinoid receptor 1 [2]): 2.02 nM

SMILES: COC(=O)NC1CCN(c2ncnc3c2nc(-c2ccccc2Cl)n3-c2ccc(Cl)cc2)CC1
- Ke (Cannabinoid receptor 1 [1]): 17 nM

SMILES: O=C(NC1CCN(c2ncnc3c2nc(-c2ccccc2Cl)n3-c2ccc(Cl)cc2)CC1)Oc1ccccc1
- Ki (Cannabinoid receptor 2): 10600 nM
- Ki (Cannabinoid receptor 1 [2]): 2.55 nM

SMILES: O=S(=O)(NC1CCN(c2ncnc3c2nc(-c2ccccc2Cl)n3-c2ccc(Cl)cc2)CC1)C(F)(F)F
- Ratio Ki (Homo sapiens): 738
- Ki (Cannabinoid receptor 2): 4500 nM
- Ke (Cannabinoid receptor 1 [1]): 1.05 nM
- Ki (Cannabinoid receptor 1 [2]): 6.1 nM

SMILES: CCCCC(=O)NC1CCN(c2ncnc3c2nc(-c2ccccc2Cl)n3-c2ccc(Cl)cc2)CC1
- concentration at 24 h [3]: 5.35 ng/mL
- Activity (Mus musculus [4]): inactive
- concentration at 8 h [5]: 62.5 ng/mL
- Activity (Mus musculus [6]): inactive
- BPR (Nucleic Acid [7]): 0.01
- concentration at 24 h [8]: 438 ng/mL
- Activity (Mus musculus [9]): inactive
- concentration at 4 h [10]: 1560 ng/mL
- BPR (Nucleic Acid [11]): 0.04
- BPR (Nucleic Acid [12]): 0.03
- Activity (Mus musculus [13]): inactive
- Ratio Ki (Homo sapiens): 54
- concentration at 8 h [14]: 1960 ng/mL
- BPR (Nucleic Acid [15]): 0.03
- concentration at 1 h [16]: 730 ng/mL
- concentration at 2 h [17]: 1750 ng/mL
- Activity (Mus musculus [18]): inactive
- Ki (Cannabinoid receptor 2): 1050 nM
- concentration at 4 h [19]: 103 ng/mL
- Activity (Mus musculus [20]): inactive
- Ke (Cannabinoid receptor 1 [1]): 4.9 nM
- BPR (Nucleic Acid [21]): 0.07
- concentration at 2 h [22]: 71.5 ng/mL
- Activity (Mus musculus [23]): inactive
- concentration at 1 h [24]: 24.3 ng/mL
- Ki (Cannabinoid receptor 1 [2]): 19.5 nM
- Activity (Mus musculus [25]): inactive
